Laboratory results as given in ChEMBL document CHEMBL1134366, “Enantiospecific synthesis and pharmacological evaluation of a series of super-potent, conformationally restricted 5-HT(2A/2C) receptor agonists” (J Med Chem, 2001).

What was measured:
[1] = biological target: 5-hydroxytryptamine receptor 2A (Rattus norvegicus) (UniProt P14842); assay: Percent maximal 5-HT stimulation at cloned rat 5-hydroxytryptamine 2A receptor (phosphoinositide hydrolysis study) at a conc of 100 uM
[2] = biological target: T1, 5-hydroxytryptamine receptor 2A (Rattus norvegicus, UniProt P14842); assay: Ability to stimulate phosphoinositide hydrolysis in NIH3T3 cells expressing the 5-hydroxytryptamine 2A receptor; type: cell-based
[3] = biological target: T2, 5-hydroxytryptamine receptor 2C (Rattus norvegicus, UniProt P08909); assay: Binding affinity at cloned rat 5-hydroxytryptamine 2C receptor using [3H]DOI as radioligand
T2 sequence (P08909 whole entry): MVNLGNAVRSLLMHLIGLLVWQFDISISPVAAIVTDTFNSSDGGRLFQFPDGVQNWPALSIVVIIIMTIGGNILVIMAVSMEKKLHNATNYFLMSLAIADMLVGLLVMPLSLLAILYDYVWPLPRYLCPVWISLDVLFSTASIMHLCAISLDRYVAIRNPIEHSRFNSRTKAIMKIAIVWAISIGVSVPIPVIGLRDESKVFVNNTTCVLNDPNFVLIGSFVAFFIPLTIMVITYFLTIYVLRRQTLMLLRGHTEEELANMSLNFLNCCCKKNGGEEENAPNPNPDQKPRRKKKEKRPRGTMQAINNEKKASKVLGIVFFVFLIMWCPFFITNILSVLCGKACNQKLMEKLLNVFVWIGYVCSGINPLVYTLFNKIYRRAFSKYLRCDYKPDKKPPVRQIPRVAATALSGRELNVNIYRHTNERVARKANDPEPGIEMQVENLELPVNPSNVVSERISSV
How it was run: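 Competition binding using harvested, frozen NIH-3T3 cells stably expressing rat 5-HT2C. Buffer 50 mM Tris, 0.5 mM EDTA, 10 mM MgCl2, pH 7.4. Incubated 60 min at 25 °C, then rapid filtration onto polyethylenimine-treated GF/B filters and scintillation counting. Nonspecific binding defined with 10 µM mianserin in the saturation assays.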

[4] = biological target: T1, 5-hydroxytryptamine receptor 2A; assay: Binding affinity at cloned rat 5-hydroxytryptamine 2A receptor using [3H]DOB as radioligand
How it was run: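 Competition binding using harvested, frozen NIH-3T3 cells stably expressing rat 5-HT2A, serum-starved 5 h before harvest. Incubated 60 min at 25 °C, then rapid filtration onto GF/B filters pre-soaked in 0.3% polyethylenimine, and scintillation counting. Nonspecific binding defined with 10 µM cinanserin in the saturation assays.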

T1 sequence (P14842 whole entry): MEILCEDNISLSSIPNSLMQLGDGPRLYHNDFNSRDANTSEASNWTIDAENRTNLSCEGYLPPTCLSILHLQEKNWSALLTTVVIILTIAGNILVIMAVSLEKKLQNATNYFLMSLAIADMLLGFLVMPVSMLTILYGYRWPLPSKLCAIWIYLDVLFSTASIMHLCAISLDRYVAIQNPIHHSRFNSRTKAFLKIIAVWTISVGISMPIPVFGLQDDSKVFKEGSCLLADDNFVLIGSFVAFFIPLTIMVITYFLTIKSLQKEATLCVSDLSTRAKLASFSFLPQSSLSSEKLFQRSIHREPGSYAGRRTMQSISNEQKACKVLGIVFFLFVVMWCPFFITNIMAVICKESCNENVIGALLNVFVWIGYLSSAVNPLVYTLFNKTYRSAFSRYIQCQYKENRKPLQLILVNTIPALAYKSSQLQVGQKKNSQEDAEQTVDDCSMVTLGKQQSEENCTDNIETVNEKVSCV
Chain of 5-hydroxytryptamine receptor 2A (Rattus norvegicus) (P14842 whole entry): as above

| SMILES | Max stimulation [1] | EC50 [2] | Ki [3] | Ki [4] |
| --- | --- | --- | --- | --- |
| COc1cc(CC(C)N)c(OC)cc1Br (configuration not stated) | 79% | – | – | – |
| C[C@@H](N)Cc1c2c(cc3c1OCC3)OCC2 | 99% | 5650 nM | 8.2 nM | 54.4 nM |
| C[C@H](N)Cc1c2ccoc2c(C(F)(F)F)c2ccoc12 | 52% | 12 nM | 0.69 nM | 0.32 nM |
| C[C@H](N)Cc1c2c(cc3c1OCC3)OCC2 | 62% | 2360 nM | 119 nM | 227 nM |
| C[C@@H](N)Cc1c2ccoc2c(C(F)(F)F)c2ccoc12 | 60% | 3.8 nM | 0.4 nM | 0.29 nM |
| C[C@@H](N)Cc1c2c(c(C(F)(F)F)c3c1OCC3)OCC2 | 69% | 28 nM | 1.9 nM | 0.7 nM |
| C[C@H](N)Cc1c2c(c(Br)c3c1OCC3)OCC2 | 76% | 35 nM | 1.1 nM | 2.6 nM |
| C[C@H](N)Cc1c2ccoc2cc2ccoc12 | 68% | 650 nM | 6 nM | 37.9 nM |
| C[C@@H](N)Cc1c2ccoc2c(Br)c2ccoc12 | 93% | 2.7 nM | 0.11 nM | 0.31 nM |
| C[C@H](N)Cc1c2ccoc2c(Br)c2ccoc12 | 79% | 19 nM | 0.25 nM | 0.68 nM |
| C[C@@H](N)Cc1c2ccoc2cc2ccoc12 | 76% | 590 nM | 0.79 nM | 1.5 nM |
| COc1ccc(OC)c(C[C@@H](C)N)c1 | 16% | > 10000 nM | 520 nM | 2340 nM |
| C[C@@H](N)Cc1c2c(c(Br)c3c1OCC3)OCC2 | 80% | 8.38 nM | 0.26 nM | 1.2 nM |
| COc1cc(C(F)(F)F)c(OC)cc1CC(C)N (configuration not stated) | 86% | 68.4 nM | 3.78 nM | 2.2 nM |
| C[C@H](N)Cc1c2c(c(C(F)(F)F)c3c1OCC3)OCC2 | 60% | 30 nM | 1.6 nM | 2 nM |
